Experimental data taken from ChEMBL document CHEMBL1177847, “Combating oxidative stress in epilepsy: design, synthesis, quantum chemical studies and anticonvulsant evaluation of 1-(substituted benzylidene/ethylidene)-4-(naphthalen-1-yl)semicarbazides” (Eur J Med Chem, 2010).

What was measured:
Mus musculus [1] = test: Anticonvulsant activity against maximal electroshock-induced seizures in ip dosed Swiss albino mouse assessed as minimum effective dose after 4 hrs; type: functional; conditions: read-out: MED
Method in brief: (§1)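 Male Swiss albino mice (18–25 g) received the compound suspended in 5% gum acacia/water, i.p. at 30, 100 and 300 mg/kg (one to four animals per dose). Maximal electroshock was applied at 0.5 and 4 h. Protection meant abolition of the hind limb tonic extensor component. The lowest dose protecting half or more of the mice was recorded.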

Mus musculus [2] = test: Reduction of lipid peroxidation in subcutaneous pentylenetetrazole treated Swiss albino mouse brain assessed reduction of malondialdehyde level per mg of protein at 100 mg/kg, ip after 4 hrs by TBARS assay; type: functional; conditions: route intraperitoneal
Method in brief: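 PTZ-treated mice were dosed at 100 mg/kg i.p. and decapitated 4 h after the last injection. Brains were homogenized in four volumes of ice-cold 50 mM Tris-HCl, pH 7.4, and spun at 3000 × g for 15 min. TBARS in the supernatant was read at 532 nm in the upper organic layer and expressed as nmol MDA/mg protein. n = 6, mean ± S.E.M.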

Rattus norvegicus [3] = test: Anticonvulsant activity against subcutaneous pentylenetetrazole-induced seizures in Wistar albino rat at 50 mg/kg, ip after 1 hr; type: functional
Mus musculus [4] = test: Restoration of GSH level in subcutaneous pentylenetetrazole treated Swiss albino mouse brain assessed per gram of tissue at 100 mg/kg, ip after 4 hrs; type: functional; conditions: route intraperitoneal
Method in brief: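 Brains were taken from PTZ-treated mice 4 h after 100 mg/kg i.p. dosing. Tissue was deproteinized with an equal volume of 10% TCA for 2 h at 4 °C and centrifuged at 2000 g for 15 min. The supernatant was mixed with 0.4 M Tris (pH 8.9) containing 0.02 M EDTA, and 0.01 M DTNB was added before spectrophotometric reading. n = 6.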

Rattus norvegicus [5] = test: Anticonvulsant activity against subcutaneous pentylenetetrazole-induced seizures in Wistar albino rat at 50 mg/kg, ip after 0.5 hrs; type: functional
Mus musculus [6] = test: Anticonvulsant activity against subcutaneous pentylenetetrazole-induced seizures in ip dosed Swiss albino mouse assessed as minimum effective dose after 0.5 hrs; type: functional; conditions: read-out: MED
Method in brief: (§2)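 Male Swiss albino mice (18–25 g) were dosed i.p. with the compound in 5% gum acacia/water at 30, 100 or 300 mg/kg. Thirty minutes later they received PTZ 85 mg/kg (CD97) and were watched for seizures over 4 h. Readings at 0.5 and 4 h gave the lowest dose active in half or more of the animals. Myoclonic jerks were noted separately.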

Mus musculus [7] = test: Anticonvulsant activity against subcutaneous pentylenetetrazole-induced seizures in ip dosed Swiss albino mouse assessed as minimum effective dose after 4 hrs; type: functional; conditions: read-out: MED; method in brief: as §2
Mus musculus [8] = test: Restoration of GSH peroxidase activity in subcutaneous pentylenetetrazole treated Swiss albino mouse brain assessed per mg of protein at 100 mg/kg, ip after 4 hrs; type: functional; conditions: route intraperitoneal
Method in brief: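 Brain homogenate came from PTZ-treated mice 4 h after 100 mg/kg i.p. dosing, using the 10500 × g supernatant. Samples were equilibrated 5 min at 25 °C, started with H2O2, and A340 was followed for 5 min. n = 6.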

Rattus norvegicus [9] = test: Anticonvulsant activity against subcutaneous pentylenetetrazole-induced seizures in Wistar albino rat at 50 mg/kg, ip after 2 hrs; type: functional
Mus musculus [10] = test: Anticonvulsant activity against maximal electroshock-induced seizures in ip dosed Swiss albino mouse assessed as minimum effective dose after 0.5 hrs; type: functional; conditions: read-out: MED; method in brief: as §1
Mus musculus [11] = test: Restoration of SOD activity in subcutaneous pentylenetetrazole treated Swiss albino mouse brain assessed per mg of protein at 100 mg/kg, ip after 4 hrs; type: functional; conditions: route intraperitoneal
Method in brief: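 The ethanol phase of an ethanol/chloroform (5:3) extract of brain supernatant was used, from PTZ-treated mice 4 h after 100 mg/kg i.p. Superoxide was generated by xanthine–xanthine oxidase at pH 10.2 with NBT, 20 min at 25 °C. The reaction was stopped with CuCl2 and read at 560 nm. One unit gives 50% inhibition of NBT reduction; results are expressed as U/mg protein. n = 6.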

Mus musculus [12] = test: Neurotoxicity in ip dosed Swiss albino mouse assessed as minimum dose required to cause impair in motor coordination after 0.5 hrs by rotarod test; type: toxicity, organism-based; conditions: in vivo
Method in brief: (§3)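 Rotarod motor-impairment test in male Swiss albino mice dosed i.p. at 30, 100 or 300 mg/kg in 5% gum acacia/water. Mice that fell off the rotating rod within 30 s during pretraining were excluded. The dose at which animals fell off was recorded at 0.5 and 4 h.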

Rattus norvegicus [13] = test: Anticonvulsant activity against subcutaneous pentylenetetrazole-induced seizures in Wistar albino rat at 50 mg/kg, ip after 0.25 hrs; type: functional; conditions: route intraperitoneal
Mus musculus [14] = test: Neurotoxicity in ip dosed Swiss albino mouse assessed as minimum dose required to cause impair in motor coordination after 4 hrs by rotarod test; type: toxicity, organism-based; conditions: in vivo; method in brief: as §3

COc1cc(/C=N/NC(=O)Nc2cccc3ccccc23)cc(OC)c1OC
minimal effective dose (Mus musculus [1]): 100 mg/kg
Activity (Mus musculus [2]): 1.87 nmol
Activity (Rattus norvegicus [3]): 75%
Activity (Mus musculus [4]): 24.56 µg
Activity (Rattus norvegicus [5]): 100%
minimal effective dose (Mus musculus [6]): 100 mg/kg
minimal effective dose (Mus musculus [7]): 100 mg/kg
Activity (Mus musculus [8]): 1.97 U
Activity (Rattus norvegicus [9]): 50%
minimal effective dose (Mus musculus [10]): 100 mg/kg
Activity (Mus musculus [11]): 1.77 U
Activity (Mus musculus [12]): 300 mg/kg
Activity (Rattus norvegicus [13]): 25%
Activity (Mus musculus [14]): 300 mg/kg
